We go through 6 compounds from ChEMBL document CHEMBL1932952, “Synthesis and biochemical analysis of 2,2,3,3,4,4,5,5,6,6,7,7-dodecafluoro-N-hydroxy-octanediamides as inhibitors of human histone deacetylases” (Bioorg Med Chem, 2012).

For one assay, the target named is T1, Histone deacetylase 7 (Homo sapiens, UniProt Q8WUI4).
T1 sequence (Q8WUI4 whole entry): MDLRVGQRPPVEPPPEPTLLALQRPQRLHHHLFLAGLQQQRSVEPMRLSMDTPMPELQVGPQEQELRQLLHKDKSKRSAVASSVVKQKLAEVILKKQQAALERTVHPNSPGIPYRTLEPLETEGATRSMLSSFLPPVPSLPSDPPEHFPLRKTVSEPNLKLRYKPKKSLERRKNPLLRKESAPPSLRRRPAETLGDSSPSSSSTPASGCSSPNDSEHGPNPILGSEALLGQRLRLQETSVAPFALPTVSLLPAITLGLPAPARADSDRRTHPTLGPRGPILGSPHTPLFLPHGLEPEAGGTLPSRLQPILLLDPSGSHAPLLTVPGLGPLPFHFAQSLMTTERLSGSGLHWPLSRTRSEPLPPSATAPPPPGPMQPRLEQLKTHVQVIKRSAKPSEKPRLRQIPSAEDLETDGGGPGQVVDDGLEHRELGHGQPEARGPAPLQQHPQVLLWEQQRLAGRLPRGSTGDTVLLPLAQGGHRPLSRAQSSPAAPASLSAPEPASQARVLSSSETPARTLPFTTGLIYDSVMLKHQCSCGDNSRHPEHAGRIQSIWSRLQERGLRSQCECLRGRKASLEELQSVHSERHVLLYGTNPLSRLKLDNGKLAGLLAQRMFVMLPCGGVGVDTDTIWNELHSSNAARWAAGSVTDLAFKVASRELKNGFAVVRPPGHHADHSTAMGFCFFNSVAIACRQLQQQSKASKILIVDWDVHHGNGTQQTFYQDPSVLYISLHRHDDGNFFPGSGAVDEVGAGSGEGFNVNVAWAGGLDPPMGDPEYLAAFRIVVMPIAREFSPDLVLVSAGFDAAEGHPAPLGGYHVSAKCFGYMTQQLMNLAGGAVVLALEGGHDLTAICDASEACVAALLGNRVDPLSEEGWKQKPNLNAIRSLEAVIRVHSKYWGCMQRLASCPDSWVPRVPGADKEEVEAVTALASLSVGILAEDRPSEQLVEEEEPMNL
The assay is described as follows: Inhibition of recombinant human HDAC7 using Boc-L-Lys(trifluoroacetyl)-MCA as substrate by fluorogenic enzymatic assay.

Assay [1] deals with Histone deacetylase. Kind of assay: Inhibition of HDAC in human K562 cells using Boc-L-Lys(trifluoroacetyl)-MCA as substrate by fluorogenic cellular assay. The format is cell-based. An outline of the steps:
(§1)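 K562 cells were grown in RPMI with 10% FCS, L-glutamine and gentamycin, then pelleted. Lysis in 50 mM Tris–HCl pH 8.5, 1 M NaCl, 1 mM MgCl₂, Triton X-100 (up to 5× pellet volume), 2 h at 37 °C. The diluted lysate replaces recombinant enzyme in the two-step fluorogenic trypsin-coupled assay with substrate at 20 µM final. Read-out is AMC fluorescence (ex 390, em 460 nm), giving IC50.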

For another assay, the target named is Histone deacetylase 1 (Homo sapiens, UniProt Q13547). Kind of assay: Inhibition of recombinant human HDAC1 using Boc-L-Lys(acetyl)-MCA as substrate by fluorogenic enzymatic assay.
A further assay has as its target T2, Histone deacetylase 8 (Homo sapiens, UniProt Q9BY41).
T2 sequence (Q9BY41 whole entry): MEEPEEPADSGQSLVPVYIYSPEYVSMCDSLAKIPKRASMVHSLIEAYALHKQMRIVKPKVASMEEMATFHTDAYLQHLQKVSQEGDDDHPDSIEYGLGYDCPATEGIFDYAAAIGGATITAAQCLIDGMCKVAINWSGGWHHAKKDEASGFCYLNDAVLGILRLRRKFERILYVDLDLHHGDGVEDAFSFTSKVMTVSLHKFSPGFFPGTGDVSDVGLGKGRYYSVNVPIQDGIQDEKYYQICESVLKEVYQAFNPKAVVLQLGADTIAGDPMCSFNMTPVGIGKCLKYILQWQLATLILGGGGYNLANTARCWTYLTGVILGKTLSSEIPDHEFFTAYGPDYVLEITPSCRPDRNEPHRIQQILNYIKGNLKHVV
Kind of assay: Inhibition of recombinant human HDAC8 using Boc-L-Lys(trifluoroacetyl)-MCA as substrate by fluorogenic enzymatic assay.

In assay [2] the target is Histone deacetylase. Kind of assay: Inhibition of HDAC in human K562 cells using Boc-L-Lys(acetyl)-MCA as substrate by fluorogenic cellular assay. The assay is classed as cell-based. An outline of the steps: as §1
Assay [3] concerns the target T3, Protein deacetylase HDAC6 (Homo sapiens, UniProt Q9UBN7).
T3 sequence (Q9UBN7 whole entry): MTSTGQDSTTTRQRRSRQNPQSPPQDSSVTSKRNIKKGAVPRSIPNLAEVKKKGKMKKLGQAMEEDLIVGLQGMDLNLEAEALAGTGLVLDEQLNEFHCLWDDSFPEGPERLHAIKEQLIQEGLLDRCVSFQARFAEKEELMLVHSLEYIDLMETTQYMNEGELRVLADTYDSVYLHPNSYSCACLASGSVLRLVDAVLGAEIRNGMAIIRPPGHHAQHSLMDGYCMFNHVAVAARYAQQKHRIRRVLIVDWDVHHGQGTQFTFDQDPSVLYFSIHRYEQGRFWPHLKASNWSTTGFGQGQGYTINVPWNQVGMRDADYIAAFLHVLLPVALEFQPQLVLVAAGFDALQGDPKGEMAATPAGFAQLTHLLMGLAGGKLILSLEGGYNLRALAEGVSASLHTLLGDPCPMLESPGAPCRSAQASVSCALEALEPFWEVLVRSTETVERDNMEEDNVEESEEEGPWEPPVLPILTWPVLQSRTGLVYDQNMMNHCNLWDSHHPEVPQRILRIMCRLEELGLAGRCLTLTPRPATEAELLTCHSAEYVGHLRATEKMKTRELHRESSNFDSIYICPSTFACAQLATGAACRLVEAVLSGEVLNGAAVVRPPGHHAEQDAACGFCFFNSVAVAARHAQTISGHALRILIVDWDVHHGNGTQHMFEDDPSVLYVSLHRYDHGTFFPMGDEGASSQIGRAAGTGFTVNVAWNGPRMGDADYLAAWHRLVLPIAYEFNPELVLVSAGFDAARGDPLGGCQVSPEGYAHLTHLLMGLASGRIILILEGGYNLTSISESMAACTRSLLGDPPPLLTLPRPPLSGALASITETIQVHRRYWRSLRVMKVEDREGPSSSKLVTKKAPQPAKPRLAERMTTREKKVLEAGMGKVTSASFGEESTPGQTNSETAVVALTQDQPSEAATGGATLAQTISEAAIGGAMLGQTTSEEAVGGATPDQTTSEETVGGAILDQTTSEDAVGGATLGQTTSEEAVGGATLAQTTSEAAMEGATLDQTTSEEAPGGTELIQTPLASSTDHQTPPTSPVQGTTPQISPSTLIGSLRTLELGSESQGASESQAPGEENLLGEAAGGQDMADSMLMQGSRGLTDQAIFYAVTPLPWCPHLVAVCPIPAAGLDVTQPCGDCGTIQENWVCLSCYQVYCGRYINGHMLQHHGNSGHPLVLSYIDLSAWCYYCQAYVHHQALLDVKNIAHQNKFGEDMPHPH
Kind of assay: Inhibition of recombinant human HDAC6 using Boc-L-Lys(acetyl)-MCA as substrate by fluorogenic enzymatic assay.

Assay [4] concerns the target T4, Histone deacetylase-like amidohydrolase (Alcaligenes sp. (strain DSM 11172) (Bordetella sp. (strain FB188)), UniProt Q70I53).
T4 sequence (Q70I53 whole entry): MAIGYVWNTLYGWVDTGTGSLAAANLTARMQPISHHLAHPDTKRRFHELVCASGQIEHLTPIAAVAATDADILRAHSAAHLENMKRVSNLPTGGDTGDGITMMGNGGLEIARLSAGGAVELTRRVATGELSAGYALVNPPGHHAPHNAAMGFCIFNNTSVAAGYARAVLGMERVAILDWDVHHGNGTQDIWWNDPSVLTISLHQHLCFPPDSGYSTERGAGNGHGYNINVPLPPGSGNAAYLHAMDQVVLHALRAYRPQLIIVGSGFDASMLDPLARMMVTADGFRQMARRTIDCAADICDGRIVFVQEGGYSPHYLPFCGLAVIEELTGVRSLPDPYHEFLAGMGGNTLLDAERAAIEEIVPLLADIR
The assay is described as follows: Inhibition of Bordetella FB188 HDAH using Boc-L-Lys(acetyl)-MCA as substrate by fluorogenic enzymatic assay.

The target in assay [5] is T5, Histone deacetylase 7 (Homo sapiens) (UniProt Q8WUI4).
T5 sequence (whole entry): T1 sequence (Q8WUI4 whole entry)
The assay is described as follows: Ratio of SAHA Kd to compound Kd for recombinant human HDAC7.

For assay [6], the target named is T6, Histone deacetylase 8 (Homo sapiens) (UniProt Q9BY41).
T6 sequence (whole entry): T2 sequence (Q9BY41 whole entry)
Kind of assay: Ratio of SAHA Kd to compound Kd for recombinant human HDAC8.

Histone deacetylase 1, sequence (Q13547 whole entry): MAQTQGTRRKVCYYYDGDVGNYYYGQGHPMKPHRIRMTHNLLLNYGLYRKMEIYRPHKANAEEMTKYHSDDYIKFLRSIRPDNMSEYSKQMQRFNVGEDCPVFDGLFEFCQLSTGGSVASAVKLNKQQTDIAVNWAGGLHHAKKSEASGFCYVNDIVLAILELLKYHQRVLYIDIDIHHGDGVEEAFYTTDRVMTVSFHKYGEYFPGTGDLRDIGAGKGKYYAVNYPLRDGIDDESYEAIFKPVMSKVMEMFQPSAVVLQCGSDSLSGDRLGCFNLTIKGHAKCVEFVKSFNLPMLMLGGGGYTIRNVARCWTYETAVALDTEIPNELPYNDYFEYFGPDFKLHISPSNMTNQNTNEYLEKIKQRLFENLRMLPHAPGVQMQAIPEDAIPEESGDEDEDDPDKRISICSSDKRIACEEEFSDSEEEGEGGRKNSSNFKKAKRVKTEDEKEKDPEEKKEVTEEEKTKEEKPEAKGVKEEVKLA

What is called Kd is a measure of binding affinity in units of concentration. For orientation: IC50 means the midpoint of a concentration-inhibition curve. `O=C(NO)C(F)(F)C(F)(F)C(F)(F)C(F)(F)C(F)(F)C(F)(F)C(=O)Nc1ccccc1-c1ccccc1`: the Kd was determined as 14 µM on Histone deacetylase 7; 49 µM at Histone deacetylase 1; 5.3 µM on Histone deacetylase 8; 9.2 µM in assay [3]; 0.86 µM in assay [4]. Besides, the concentration for half-maximal inhibition (IC50) on Histone deacetylase [1] and against Histone deacetylase [2] was > 50 µM each time.

`O=C(NO)C(F)(F)C(F)(F)C(F)(F)C(F)(F)C(F)(F)C(F)(F)C(=O)Nc1cccc2cc3ccccc3cc12`: the Kd at Histone deacetylase 7 amounted to 13 µM; at Histone deacetylase 1, 14 µM; on Histone deacetylase 8, 1.4 µM; in [3], 5.9 µM; in [4], 0.74 µM. The concentration for half-maximal inhibition (IC50) on Histone deacetylase [1] and at Histone deacetylase [2] was > 50 µM throughout.

With `O=C(NO)C(F)(F)C(F)(F)C(F)(F)C(F)(F)C(F)(F)C(F)(F)C(=O)Nc1ccccc1`, the dissociation constant (Kd) was 11 µM at Histone deacetylase 7; 29 µM at Histone deacetylase 1; 17 µM on Histone deacetylase 8; 11 µM in assay [3]; 0.54 µM in assay [4]. The IC50 at Histone deacetylase [1] is 49 µM; at Histone deacetylase [2] it was > 50 µM. Besides, the Ratio in assay [5] is 3.

In the case of `O=C(NO)C(F)(F)C(F)(F)C(F)(F)C(F)(F)C(F)(F)C(F)(F)C(=O)Nc1ccc(I)cc1`, the Kd on Histone deacetylase 7 was 4.1 µM; at Histone deacetylase 1 it was 14 µM; on Histone deacetylase 8, 36 µM; in assay [3], 4.2 µM; in assay [4] it was 0.39 µM. The IC50 against Histone deacetylase [1] and against Histone deacetylase [2] was > 50 µM each time.

In the case of `O=C(NO)C(F)(F)C(F)(F)C(F)(F)C(F)(F)C(F)(F)C(F)(F)C(=O)Nc1nc(-c2ccccc2)cs1`, the Kd was determined as 1.4 µM at Histone deacetylase 7; 2.6 µM at Histone deacetylase 1; 1.5 µM on Histone deacetylase 8; 5.4 µM in [3]; 2.2 µM in assay [4]. For the same compound, the IC50 at Histone deacetylase [1] amounted to 14 µM; on Histone deacetylase [2], 30 µM. The Ratio in assay [5] was found to be 25; in assay [6], 2.

As for `Cc1ccc(NC(=O)C(F)(F)C(F)(F)C(F)(F)C(F)(F)C(F)(F)C(F)(F)C(=O)NO)cc1C`, the Kd at Histone deacetylase 7 was found to be 3.3 µM; on Histone deacetylase 1, 24 µM; on Histone deacetylase 8 it was 14 µM; in assay [3], 24 µM; in [4], 0.26 µM. The IC50 at Histone deacetylase [1] and at Histone deacetylase [2] was > 50 µM throughout.
